Most compounds without a hit are left out; they make up all but 1% or so of the library.
FXIa inh = blocks human coagulation factor XIa protease activity | P03951 | 0.14% of 220,000 active | inhibition, % at 5 µM | purified FXIa, Boc-Glu-Ala-Arg-AMC fluorogenic substrate | AID 798;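 active means inhibition of at least 40%; inactive means inhibition below 40%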;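 further: fluorescence of freed AMC excited at 355 nm; 0% = enzyme without compound and 100% = no enzyme blank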
KLK5 inh = blocks human kallikrein 5 protease activity | Q9Y337 | recombinant hK5, fluorogenic AMC substrate cleavage | inhibition, % at 5 µM | 0.59% of 210,000 active | AID 873;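 active means inhibition of 40% or more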;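 further: 0% = enzyme controls without compound and 100% = no-enzyme blanks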
FXIIa inh 1536 = factor XIIa (human) inhibition; 0.3% of 220,000 active; P00748; AID 800; inhibition, % at 5 µM; purified FXIIa, Boc-QGR-AMC fluorogenic substrate, 2 h; in the data active means inhibition above about 40%;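 further: 0% = enzyme with no compound and 100% = blank without enzyme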
Target sequence (P00748 20-372 limits assumed): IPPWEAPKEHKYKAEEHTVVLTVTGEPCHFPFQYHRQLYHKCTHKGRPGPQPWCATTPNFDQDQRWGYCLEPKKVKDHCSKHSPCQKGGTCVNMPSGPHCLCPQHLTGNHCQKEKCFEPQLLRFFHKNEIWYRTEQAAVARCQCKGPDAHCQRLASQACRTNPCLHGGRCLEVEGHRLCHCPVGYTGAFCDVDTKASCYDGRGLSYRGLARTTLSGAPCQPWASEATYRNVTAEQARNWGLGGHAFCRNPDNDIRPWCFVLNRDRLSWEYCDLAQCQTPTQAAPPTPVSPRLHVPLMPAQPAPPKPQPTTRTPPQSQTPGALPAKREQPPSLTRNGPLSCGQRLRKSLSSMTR
Target sequence (P00748 373-615 limits assumed): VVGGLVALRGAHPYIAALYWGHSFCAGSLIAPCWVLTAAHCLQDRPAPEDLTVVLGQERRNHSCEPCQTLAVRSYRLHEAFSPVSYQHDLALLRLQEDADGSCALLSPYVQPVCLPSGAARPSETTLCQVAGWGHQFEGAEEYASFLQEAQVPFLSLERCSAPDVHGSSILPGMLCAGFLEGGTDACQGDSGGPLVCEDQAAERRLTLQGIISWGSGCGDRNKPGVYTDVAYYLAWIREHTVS
Thrombin inh = blocks human thrombin protease activity; inhibition, % at 5 µM; alpha-thrombin, Boc-VPR-AMC fluorogenic substrate cleavage; 0.26% of 220,000 active; P00734;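 active means inhibition at or above 40%; inactive means inhibition below 40%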;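 further: 0% = enzyme with no compound and 100% = wells without enzyme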
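Material: human alpha-thrombin protein; Also added: Boc-VPR-AMC substrate, 15 µM final; Timing: enzyme reaction carried out at room temperature; Signal: fluorescence, ex 355 nm, em 460 nm; Measure: % inhibition of thrombin; Controls: enzyme without compound as high, wells lacking enzyme as low.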
* hit, by the source's call; x = not tested or not shown.

SMILES | FXIa inh | KLK5 inh | FXIIa inh 1536 | Thrombin inh
CCc1cccc(CC)c1NC(=O)c1ccccc1 | -1 | 1 | 11 | -2
CCOC(=O)C1=C(O)/C(=C\c2ccc(CNC(=O)C(=O)Nc3ccc(C)c(C)c3)o2)N=C1C | 4 | -23 | 18 | 3
Cc1ccc(N(CC(O)CN2C(=O)NC(C)(C)C2=O)S(=O)(=O)c2ccc(C)cc2)cc1 (stereo not given) | 34 | 31 | 49* | 12
COc1cccc2sc(N(C)c3ccccc3)nc12 | 15 | -7 | 26 | -3
O=C(N/N=C/c1c[nH]c2ccccc12)c1cc(-c2cccc3ccccc23)n[nH]1 | 7 | 25 | -4 | 43*
CCOc1ccc(NC(=O)c2ccc(CNc3c(N4CCCC4)c(=O)c3=O)cc2)cc1 | 11 | 7 | 21 | 41*
Cc1c(NC(=O)CSc2nc3ccccc3s2)c(=O)n(-c2ccccc2)n1C | 0 | -16 | 45* | -5
O=C(NCc1ccccc1)c1sc(=S)n2c1[nH]c(=O)c1ccccc12 | 16 | 43* | 16 | 25
CCN1CCN(CC(=O)Nc2cc(C)on2)CC1 | 46* | 42* | 27 | 3
O=C(NCCCCc1ccccc1)c1ccc(Br)o1 | 4 | 0 | 12 | -3
COC(=O)c1ccc(C)c(N(CCO)CCO)c1 | 4 | 57* | 10 | 24
COCCNC(=O)CSc1nnc(CCCN2C(=O)c3cccc4cccc(c34)C2=O)n1-c1ccccc1 | 9 | -2 | 5 | -1
Cc1cc(C)cc(NC(=O)c2ccc([N+](=O)[O-])o2)c1 | 70* | 30 | 32 | 24
COc1cccc(N2CCN(C3CC(=O)N(c4ccc(F)c(Cl)c4)C3=O)CC2)c1 (stereo not given) | -4 | 44* | -3 | 0
Cc1csc(SCC(=O)Nc2c(C)n(C)n(-c3ccccc3)c2=O)n1 | 13 | 6 | 18 | 18
CCCCNC(=O)Cn1cnc2ccc(S(=O)(=O)N3CCC(C)CC3)cc2c1=O | 3 | x | 10 | 2
COc1ccc(N2Nc3n[nH]c(N)c3N2)cc1 | -2 | 3 | 6 | 1
CCCCCC(=O)Nc1ccc2ccccc2c1 | 17 | 124* | 22 | 27
CCOC(=O)CCCNC(=O)CCNC(=O)c1ccc(OCC(C)C)cc1 | 1 | 2 | 7 | 0
CCc1nccn1C(=O)c1cnn2c(C(F)F)cc(-c3ccc(C)cc3)nc12 | -2 | -24 | 3 | 77*
CCOC(=O)c1cc(NC(=O)Nc2nccs2)c(C)nc1C | 6 | -13 | 10 | -3
O=C(CSc1nc2[nH]ncc2c(=O)[nH]1)N1CCCC1 | 4 | -5 | 8 | -15
CCC1CCCCN1C(=S)Nc1cccc(S(=O)(=O)N(C)C)c1 (stereo not given) | 0 | 49* | 7 | -2
COc1ccc(C2CC(C(F)(F)F)n3nc(C(=O)Nc4ccc5c(c4)OCO5)cc3N2)cc1 (stereo not given) | -4 | 17 | 43* | 36
O=C1C=C(NCc2ccc(Cl)cc2)CCC1 | 5 | 50* | 23 | 14
SMILES | FXIa inh | KLK5 inh | FXIIa inh 1536 | Thrombin inh
O=[N+]([O-])c1ccc(OCCO)c(P(=O)(c2ccccc2)c2ccccc2)c1 | 70* | 33 | 24 | 7
CN(CC(=O)Nc1cc(S(=O)(=O)N2CCOCC2)ccc1Cl)C1CCS(=O)(=O)C1 (stereo not given) | -1 | -4 | 8 | -10
Cc1ccc(NCCC(=O)c2ccc(Cl)cc2)cc1C | 4 | 47* | 13 | 8
Cc1nc(NCCc2ccccc2F)c(C#N)c(C)c1[N+](=O)[O-] | 14 | 25 | 25 | 46*
COc1ccc(/C=C2\CCCC3C2=NN(C(=O)COC(=O)CNC(=O)c2ccccc2)C3c2ccc(OC)cc2)cc1 (stereo not given) | 2 | 47* | 16 | 13
CCN1CCN(c2cc3c(nn2)Oc2ccccc2N3C)CC1 | 3 | -18 | 3 | 0
Cc1ccc(N(CC(=O)NCCc2ccc(F)cc2)S(=O)(=O)c2ccc(Cl)c([N+](=O)[O-])c2)c(C)c1 | -11 | -9 | -6 | -15
COC(=O)c1ccc(Cl)c(NC(=O)CSc2ncn[nH]2)c1 | -10 | -23 | -6 | -10
O=C1c2[nH]nc(-c3ccccc3O)c2C(c2ccccc2)N1Cc1ccco1 (stereo not given) | 2 | 0 | 16 | 2
CCOC(=O)CCCNC(=O)CCNC(=O)c1ccc(OC(C)C)cc1 | 13 | 40* | 16 | 22
COC(=O)CC1C(=O)NCCN1C(=O)Nc1cccc(Cl)c1 (stereo not given) | 2 | 5 | 9 | -1
O=C(CC12CC3CC(CC(C3)C1)C2)NCC(c1ccc(F)cc1)N1CCOCC1 (stereo not given) | -4 | -6 | -5 | -6
O=C(C1CCCCC1)N1CCN(c2ccnc3cc(Cl)ccc23)CC1 | 3 | 4 | 8 | -1
CCOC(=O)N1CCN(c2c(NCc3ccccn3)c(=O)c2=O)CC1 | -7 | 40* | 6 | -4
COc1ccc2c(c1)C(c1ccc([N+](=O)[O-])cc1)=NNC(c1ccco1)=N2 | -3 | 42* | 8 | 5
CC(C)OP(=O)(OC(C)C)C(C)NC(=O)Cc1ccccc1 (stereo not given) | -8 | -2 | 4 | -20
CC(C)C(=O)Nc1cc2c(cc1C(=O)c1ccccc1)OCCO2 | 1 | 1 | 19 | 0
CN(C)CC(O)CN(c1ccccc1)c1ccccc1 (stereo not given) | 0 | 0 | 8 | -2
O=C(NC(=S)Nc1cc(C(F)(F)F)ccc1N1CCOCC1)c1ccco1 | 7 | 42* | 28 | 11
O=C(CCN1CCOCC1)Nc1c(-c2ccccc2)c2cc(Br)ccc2[nH]c1=O | 0 | -3 | 7 | -1
CCCC(C)NC(=O)COC(=O)c1cc(Br)c(Br)s1 (stereo not given) | -2 | 5 | 4 | -1
Cc1ccc(C(=O)ONc2ccc(N=O)cc2)cc1 | 8 | -8 | 44* | 1
c1ccc(Nc2cccc(Nc3ccccc3)c2)cc1 | 10 | 48* | 17 | 14
CC(=O)Nc1nonc1NC(=O)CSc1ccccn1 | 11 | 4 | 70* | 0
CC(=O)n1nc(-c2ccc(C)cc2)nc1NCc1ccco1 | -1 | 6 | 10 | 69*
SMILES | FXIa inh | KLK5 inh | FXIIa inh 1536 | Thrombin inh
CCOC(=O)C1=C(C)NC(=S)N(C(C)=O)C1c1ccc(Cl)cc1 (stereo not given) | 1 | -6 | 6 | 0
O=C(Nc1cccc2ccccc12)c1ccc(Cn2cc(Cl)cn2)cc1 | 2 | 1 | 9 | 1
Cc1cc(NC(=O)CCN2C(=O)/C(=C/c3ccccc3F)SC2=S)no1 | 2 | -1 | 95* | -8
CC(Sc1ccsc1[N+](=O)[O-])C(=O)NCc1ccco1 (stereo not given) | 6 | -2 | 1 | 1
CCN(CC)Cc1ccccc1Sc1ccccc1 | 8 | 44* | 4 | 44*
CCC(C)NC(=O)CSc1ncnc2sccc12 (stereo not given) | 31 | 18 | 40* | 26
O=C(Cn1cc2c(n1)CCCC2)NCc1ccccn1 | 12 | 45* | 16 | 18
COc1cccc(CNC(=O)C2=C(C)C(=O)OC23CCC(C)CC3)c1 (stereo not given) | -2 | -5 | 13 | -1
O=C(OCC(=O)c1ccccc1Br)c1ccncc1 | 2 | 1 | 9 | -10
CC(CO)(CO)NCc1ccc(-c2ccccc2)cc1 | 1 | 40 | 18 | 46*
